In ChEMBL document CHEMBL4376891, “Benzenesulfonamide Derivatives as Calcium/Calmodulin-Dependent Protein Kinase Inhibitors and Antiviral Agents against Dengue and Zika Virus Infections” (J Med Chem, 2020) one finds Activity and MST data, which are given here for one compound.

Data set [1] deals with dengue virus type 2. In words: Antiviral activity against Dengue virus 2 infected in human BE(2)-C cells assessed as NS3 protein expression at 3.125 uM treated during 3 to 24 hrs post infection by Western blot analysis (reference value: 100%). The class given is functional. The method in brief:
(§1)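 Time-of-addition design: BE(2)C cells were infected with DENV-2 or ZIKV at MOI 1. Compound at 3.125 or 6.25 μM was present either during adsorption (0–3 hpi) or afterward (3–24 hpi). Viral protein was immunoblotted against actin, with the ratio as % of the solvent control.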

Data set [2] relates to dengue virus type 2. The data set can be described thus: Antiviral activity against DENV-2 NGC-N infected in Stat1-/- mouse assessed as improvement in overall mouse survival at 4 mg/kg, po dosed 8 hrs after infection and ending at day 6 after infection (8 hrs delay) relative to control. The class given is functional.
Data set [3] concerns dengue virus type 2. The data set can be described thus: Antiviral activity against DENV-2 NGC-N infected in Stat1-/- mouse assessed as improvement in mouse survival by measuring median survival time at 4 mg/kg, po dosed 8 hrs after infection and ending at day 6 after infection (8 hrs delay) (reference value: 10 days). It is filed as functional.
Data set [4] has as its system Zika virus. The data set can be described thus: Antiviral activity against Zika virus infected in human BE(2)-C cells transfected with shCaMKIIalpha assessed as NS3 protein expression at 3.125 uM incubated for 48 hrs by Western blot analysis (reference value: 100%). The class given is functional. A general note: Immunoblotting shows a protein as a band on a membrane.

Data set [5] deals with dengue virus type 2. The data set can be described thus: Antiviral activity against DENV-2 NGC-N infected in Stat1-/- mouse assessed as effect on overall mouse survival at 2 to 8 mg/kg/day, po dosed immediately following viral infection followed by daily dosing for 6 days. It is filed as functional, organism-based.
The subject of data set [6] is dengue virus type 2. In words: Antiviral activity against DENV-2 NGC-N infected in Stat1-/- mouse assessed as reduction in viral load at 4 to 8mg/kg/day, po dosed immediately following viral infection followed by daily dosing for 3 day. The class given is functional, organism-based. In short, it runs like this:
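Stat1-/- mice infected with DENV-2 NGC-N (1x10⁵ PFU iv) or ZIKV PRVABC59 (5x10⁴ PFU sc, footpad), with oral dosing or PBS starting immediately. Serum was taken from the submandibular vein on day 3 post-infection. Viremia was measured by plaque assay and reported as individual values and mean; n = 5.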

Data set [7] deals with dengue virus type 2. In words: Antiviral activity against Dengue virus 2 infected in human BE(2)-C cells assessed as NS3 protein expression at 6.25 uM incubated for 48 hrs by Western blot analysis (reference value: 100%). It is filed as functional. In short, it runs like this: (§2)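 BE(2)C neuroblastoma cells in RPMI 1640 with 10% FBS were infected with DENV-2 PL046 at MOI 0.1 for 48 h, without or with compound at increasing concentrations. NS3 was immunoblotted with actin as loading control. The NS3:actin densitometry ratio was expressed as % of the DMSO control. Mean ± SD of 3 independent experiments.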

In data set [8] the test system is dengue virus type 2. In words: Antiviral activity against Dengue virus 2 infected in human BE(2)-C cells assessed as NS3 protein expression at 6.25 uM treated during 0 to 3 hrs post infection by Western blot analysis (reference value: 100%). The class given is functional. The method in brief: as §1
The subject of data set [9] is BE(2)-C. In words: Cytotoxicity against human BE(2)-C cells assessed as reduction in cell viability up to 12.5 uM incubated overnight by trypan blue assay relative to control. The class given is cell-based. The method in brief:
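Viable BE(2)C cell number after overnight exposure to compound up to 12.5 μM, counted by trypan blue exclusion; expressed as percent of solvent control, mean ± SD of 3 independent experiments.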

Data set [10] relates to BE(2)-C. The data set can be described thus: Cytotoxicity against human BE(2)-C cells assessed as reduction in cell viability up to 12.5 uM incubated overnight by LDH assay relative to control. The class given is cell-based. In short, it runs like this:
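BE(2)C cells (RPMI 1640, 10% FBS) exposed overnight to compound at concentrations up to 12.5 μM; XTT (proliferation) or LDH release (cytotoxicity) read by absorbance at 490 nm. Values normalized to solvent control (%), mean ± SD of 3 independent experiments.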

Data set [11] has as its system Zika virus. In words: Antiviral activity against Zika virus infected in Stat1-/- mouse assessed as improvement in overall mouse survival at 4 to 8 mg/kg, po dosed 8 hrs after infection and ending at day 6 after infection (8 hrs delay) relative to control. It is filed as functional, organism-based. The method in brief: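 Stat1-/- mice, 6 weeks old, infected sc in the footpad with 5x10⁴ PFU of ZIKV PRVABC59. Oral dosing at 4 or 8 mg/kg/day, or PBS, started 8 h post-infection and ran daily up to day 6; n = 5. Survival was monitored for 12 d, with T50 by log-rank test.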

Data set [12] has as its system dengue virus type 2. The data set can be described thus: Antiviral activity against Dengue virus 2 infected in human BE(2)-C cells assessed as reduction in NS3 protein expression at 3.125 to 6.25 uM treated during 0 to 3 hrs post infection by Western blot analysis. It is filed as functional, organism-based. In short, it runs like this:
as §1

In data set [13] the test system is Zika virus. In words: Antiviral activity against Zika virus infected in human BE(2)-C cells assessed as NS3 protein expression at 6.25 uM treated during 3 to 24 hrs post infection by Western blot analysis (reference value: 100%). The class given is functional. The method in brief: as §1
Data set [14] relates to dengue virus type 2. The data set can be described thus: Antiviral activity against Dengue virus 2 infected in human BE(2)-C cells transfected with shCaMKIIalpha assessed as NS3 protein expression at 6.25 uM incubated for 48 hrs by Western blot analysis (reference value: 100%). It is filed as functional.
The test system of data set [15] is Zika virus. The data set can be described thus: Antiviral activity against Zika virus infected in human HMC3 cells assessed as reduction in NS3 protein expression at 1.56 to 12.5 uM incubated for 24 hrs by immunofluorescence microscopy. The class given is functional, organism-based.
Data set [16] has as its system dengue virus type 2. In words: Antiviral activity against DENV-2 NGC-N infected in Stat1-/- mouse assessed as improvement in mouse survival by measuring median survival time at 4 to 8 mg/kg, po dosed 8 hrs after infection and ending at day 6 after infection (8 hrs delay) (reference value: 8 days). The class given is functional.
Data set [17] relates to dengue virus type 2. The data set can be described thus: Antiviral activity against Dengue virus 2 infected in human BE(2)-C cells transfected with shCaMKIIalpha assessed as NS3 protein expression at 3.125 uM incubated for 48 hrs by Western blot analysis (reference value: 100%). The class given is functional.
Data set [18] relates to dengue virus type 2. The data set can be described thus: Antiviral activity against fluorescently labeled Dengue virus 2 infected in human BE(2)-C cells at 3.125 uM by confocal microscopy. It is filed as functional, organism-based. The method in brief: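 DENV-2 or ZIKV was concentrated and labeled with atto-647N dye. BE(2)C cells were pretreated with solvent or 3.125 µM, then incubated at 37 °C with labeled DENV-2 for 30 min or ZIKV for 60 min. Cells were fixed in 4% paraformaldehyde, membranes stained with WGA-488, and intracellular virus signal imaged by confocal microscopy.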

Data set [19] has as its system dengue virus type 2. The data set can be described thus: Antiviral activity against Dengue virus 2 infected in human BE(2)-C cells assessed as NS3 protein expression at 3.125 uM incubated for 48 hrs by Western blot analysis (reference value: 100%). It is filed as functional. In short, it runs like this:
as §2

The subject of data set [20] is Zika virus. In words: Antiviral activity against Zika virus infected in human BE(2)-C cells transfected with shLacZ assessed as NS3 protein expression at 6.25 uM incubated for 48 hrs by Western blot analysis (reference value: 100%). It is filed as functional.
Data set [21] deals with Zika virus. In words: Antiviral activity against Zika virus infected in human BE(2)-C cells assessed as reduction in NS3 protein expression at 3.125 to 6.25 uM treated during 3 to 24 hrs post infection by Western blot analysis. It is filed as functional, organism-based. In short, it runs like this:
as §1

Structures are written as SMILES. Calls of active or inactive are those of the source. No cut-off for these calls is given here.

Take `COc1ccc(S(=O)(=O)N(CCCC(=O)C2CCCCCC2)c2ccccc2)cc1`: the Activity in data set [1] is recorded as 78.3%; in data set [2] it was 40%; in data set [4] it was 101%; in data set [7], 23.1%; in [8], 27.3%; in data set [9], “Non-Toxic”. In addition, the Activity entry was “Non-Toxic” in data set [10]; “Dose-dependent effect” in data set [12]; 79.5% in [13]; 75.4% in data set [14]; 95.1% in data set [17]; 54.5% in data set [19]. Further, the Activity in data set [20] was 25.9%. Also, the MST in [3] worked out at 22 days; in [16], 10 days. Also, the outcome in [5], in [11] and in data set [21] was inactive. In addition, the outcome in data set [6], in data set [15] and in data set [18] was Active.
